Data reported in article PMC7797077 (Nucleic Acids Research, 2020).
Blank lines part the entries; values can stand above or below the molecule they belong to. Where no end group is shown, it is not given here. The star is where a group is joined. Bz = O=C(c1ccccc1)*

Tests used:
[1] = target: AF9 YEATS domain (2-138) (human) (UniProt P42568); experiment: ITC
[2] = target: YEATS2 YEATS domain (201-332) S230F (human) (UniProt Q9ULM3); experiment: ITC
[3] = target: YEATS2 YEATS domain (201-332) (human) (UniProt Q9ULM3); experiment: ITC
[4] = tested on: histone Kbz in HEK 293T, HeLa, HCT116 and HepG2 cells; experiment: Western blot of core histone Kbz levels after NaBz treatment; type: cell-based, human; details: 24-h treatment with NaBz at various concentrations
[5] = tested on: nuclear Kbz in HEK 293T and HCT116 cells; experiment: Immunofluorescence staining of Kbz after NaBz treatment; type: cell-based, human; details: 10 mM NaBz, 24 h
Method in brief: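 Cells were fixed in 4% formaldehyde for 20 min at RT, permeabilized on ice with 0.5% Triton X-100 for 10 min, and blocked in 3% BSA for 1 h. Anti-pan Kbz (1:500) was applied overnight at 4°C, then Alexa Fluor 594 anti-mouse (1:1000) for 1 h. Mounted with DAPI; confocal imaging.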

[6] = tested on: histone Kbz and Kac in mouse intestinal epithelial cells; experiment: NaBz water feeding in mice, western blot of histone Kbz and Kac; type: in vivo, C57BL/6N mice; details: ten days of NaBz water feeding at 10, 20 and 50 mM
Method in brief: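 SPF-housed mice drank NaBz water for 10 days. Intestinal tissue was shaken at 200 rpm, 37°C, 20 min in HBSS (no Ca²⁺/Mg²⁺) with 10 mM HEPES, 5 mM EDTA, 1 mM DTT and 3% FBS. Released epithelial cells were pelleted at 1500 rpm, 4°C. Total histones were kit-extracted and BCA-quantified, then run on SDS-PAGE and PVDF. Primary antibodies overnight at 4°C; HRP secondary 1:5,000; ECL. Histone H4 served as loading control; duplicate mice.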

[7] = target: T1, AF9 YEATS domain (2-138) F28S (human, UniProt P42568 2-138, F28S); experiment: ITC
T1 sequence (looked up): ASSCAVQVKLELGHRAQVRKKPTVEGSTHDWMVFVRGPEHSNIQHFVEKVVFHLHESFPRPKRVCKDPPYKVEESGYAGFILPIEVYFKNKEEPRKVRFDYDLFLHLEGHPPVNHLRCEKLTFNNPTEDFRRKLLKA

Sequence of YEATS2 YEATS domain (201-332) (human) (Q9ULM3 201-332): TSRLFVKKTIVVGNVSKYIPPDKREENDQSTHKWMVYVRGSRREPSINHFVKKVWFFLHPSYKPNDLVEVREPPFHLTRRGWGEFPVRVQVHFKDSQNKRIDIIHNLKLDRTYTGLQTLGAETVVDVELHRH
Sequence of YEATS2 YEATS domain (201-332) S230F (human) (Q9ULM3 201-332 S230F): as the sequence (Q9ULM3 201-332) above, with S30F counted along it

- dH [2]: -6.8 kcal/mol
- Kd [3]: 21.6 µM
Molecule: histone H3_(15-39)K27bz peptide (from UniProt P68431 16-40)

- fold binding enhancement over WT AF9 YEATS [7]: ~1.6 fold
B1: histone H3_(2-16)K9bz peptide (peptide, UniProt P68431 3-17, looked up)
peptide: RTKQTARK(Bz)STGGKAP

The next lines start with the molecule.

Molecule: histone H3_(2-16)K9bz peptide (from UniProt P68431 3-17)
- Kd [1]: 5.97 µM

Molecule: O=C([O-])c1ccccc1.[Na+] [NaBz, Sodium benzoate]
- signals of histone Kbz (pan Kbz western blot) [4]: upregulated in a dose-dependent manner
- nuclear Kbz signals (immunofluorescence) [5]: lightened up
- pan Kac level of histone in mouse intestinal epithelial cells [6]: not stimulated
- histone Kbz signal in mouse intestinal epithelial cells ([6]; two mice per concentration): clearly boosted
